Among the data in ChEMBL document CHEMBL4014357, “Structure-Based Design and Synthesis of Potent and Selective Matrix Metalloproteinase 13 Inhibitors” (J Med Chem, 2017) are inhibition, Ki and IC50 values, retold here.

Assay [1] deals with Cathepsin S (Homo sapiens) (UniProt P25774). In words: Inhibition of cathepsin-S (unknown origin) at 1 uM relative to control.
For assay [2], the target named is Disintegrin and metalloproteinase domain-containing protein 10 (Homo sapiens) (UniProt O14672). In words: Inhibition of ADAM10 (unknown origin) at 1 uM relative to control.
In assay [3] the target is Procathepsin L (Homo sapiens) (UniProt P07711). Kind of assay: Inhibition of cathepsin-L (unknown origin) at 1 uM relative to control.
Assay [4] deals with Urokinase-type plasminogen activator (Homo sapiens) (UniProt P00749). In words: Inhibition of uPA (unknown origin) at 1 uM relative to control.
The target in assay [5] is Cathepsin D (Homo sapiens) (UniProt P07339). Kind of assay: Inhibition of cathepsin-D (unknown origin) at 1 uM relative to control.
Assay [6] has as its target Coagulation factor X (Homo sapiens) (UniProt P00742). Kind of assay: Inhibition of factor10a (unknown origin) at 1 uM relative to control.
Assay [7] deals with Beta-secretase 1 (Homo sapiens) (UniProt P56817). Kind of assay: Inhibition of BACE1 (unknown origin) at 1 uM relative to control.
Assay [8] concerns the target Cathepsin K (Homo sapiens) (UniProt P43235). Kind of assay: Inhibition of cathepsin-K (unknown origin) at 1 uM relative to control.
Assay [9] concerns the target Insulin-degrading enzyme (Homo sapiens) (UniProt P14735). In words: Inhibition of IDE (unknown origin) at 1 uM relative to control.
In the next assay the target is Caspase-1 (Homo sapiens) (UniProt P29466). In words: Inhibition of caspase1 (unknown origin) at 1 uM relative to control.
The next assay addresses Caspase-5 (Homo sapiens) (UniProt P51878). Kind of assay: Inhibition of caspase5 (unknown origin) at 1 uM relative to control.
In assay [10] the target is Matrilysin (Homo sapiens) (UniProt P09237). Kind of assay: Inhibition of MMP7 (unknown origin) at 1 uM relative to control.
In a further assay the target is Caspase-3 (Homo sapiens) (UniProt P42574). Kind of assay: Inhibition of caspase3 (unknown origin) at 1 uM relative to control.
The target of assay [11] is Angiotensin-converting enzyme (Homo sapiens) (UniProt P12821). Kind of assay: Inhibition of ACE (unknown origin) at 1 uM relative to control.
The next assay addresses Caspase-6 (Homo sapiens) (UniProt P55212). In words: Inhibition of caspase6 (unknown origin) at 1 uM relative to control.
Assay [12] deals with Neprilysin (Homo sapiens) (UniProt P08473). Kind of assay: Inhibition of neprilysin (unknown origin) at 1 uM relative to control.
The next assay addresses Caspase-2 (Homo sapiens) (UniProt P42575). In words: Inhibition of caspase2 (unknown origin) at 1 uM relative to control.
A further assay addresses Caspase-7 (Homo sapiens) (UniProt P55210). Kind of assay: Inhibition of caspase7 (unknown origin) at 1 uM relative to control.
The target in assay [13] is Disintegrin and metalloproteinase domain-containing protein 17 (Homo sapiens) (UniProt P78536). Kind of assay: Inhibition of TACE (unknown origin) at 1 uM relative to control.
Assay [14] deals with Angiotensin-converting enzyme 2 (Homo sapiens) (UniProt Q9BYF1). In words: Inhibition of ACE2 (unknown origin) at 1 uM relative to control.
The next assay has as its target Furin (Homo sapiens) (UniProt P09958). Kind of assay: Inhibition of furin (unknown origin) at 1 uM relative to control.
The target in assay [15] is Prothrombin (Homo sapiens) (UniProt P00734). In words: Inhibition of thrombin (unknown origin) at 1 uM relative to control.
The target of assay [16] is T1, Collagenase 3 (Homo sapiens, UniProt P45452). In words: Inhibition of full length recombinant human MMP13 expressed in mouse NSO cells using varying levels of fTHP-15 as substrate preincubated for 30 mins followed by substrate addition measured immediately by Lineweaver-Burk plot analysis.
Assay [17] concerns the target Matrix metalloproteinase-14 (Homo sapiens, UniProt P50281). In words: Inhibition of recombinant human MMP14 using fTHP-15 as substrate preincubated for 30 mins followed by substrate addition measured immediately by fluorescence assay.
Assay [18] addresses Matrix metalloproteinase-9 (Homo sapiens, UniProt P14780). Kind of assay: Inhibition of MMP9 (unknown origin) using fTHP-15 as substrate preincubated for 30 mins followed by substrate addition measured immediately by fluorescence assay.
In assay [19] the target is T2, 72 kDa type IV collagenase (Homo sapiens, UniProt P08253). Kind of assay: Inhibition of recombinant human MMP2 expressed in mouse NSO cells using fTHP-15 as substrate preincubated for 30 mins followed by substrate addition measured immediately by fluorescence assay.
The target of assay [20] is T3, Neutrophil collagenase (Homo sapiens, UniProt P22894). Kind of assay: Inhibition of MMP8 (unknown origin) using fTHP-15 as substrate preincubated for 30 mins followed by substrate addition measured immediately by fluorescence assay.
Assay [21] deals with T2, 72 kDa type IV collagenase. In words: Inhibition of recombinant human MMP2 expressed in mouse NSO cells at 200 nM using fTHP-15 as substrate preincubated for 30 mins followed by substrate addition measured immediately by fluorescence assay. In a few lines: (§1)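 Each enzyme was activated per the supplier's protocol and diluted in EAB (50 mM Tris·HCl pH 7.5, 100 mM NaCl, 10 mM CaCl2, 0.05% Brij-35). Compound was tested at a single 200 nM and preincubated with enzyme for 30 min at 25 °C. Adding fTHP-15 started the reaction, with fluorescence read immediately. Inhibition was scored as percent substrate-to-product conversion after 30 min.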

Assay [22] has as its target T1, Collagenase 3. In words: Inhibition of full length recombinant human MMP13 expressed in mouse NSO cells using fTHP-15 as substrate preincubated for 30 mins followed by substrate addition measured immediately by fluorescence assay.
The target of assay [23] is T3, Neutrophil collagenase. Kind of assay: Inhibition of MMP8 (unknown origin) at 200 nM using fTHP-15 as substrate preincubated for 30 mins followed by substrate addition measured immediately by fluorescence assay. In a few lines:
as §1

SMILES strings stand for the structures. The source made the active and inactive calls. The calls are words filed in the database; no cut-off is given here.

A word on the inhibition: it is the change of the read-out against control, counted positive when it falls. The term Ki denotes a dissociation constant, usually derived from enzyme kinetics or from competition with a known ligand. One may read the IC50 as the concentration that inhibits the measured activity by half.

Sequence of Beta-secretase 1 (Homo sapiens) (P56817 whole entry): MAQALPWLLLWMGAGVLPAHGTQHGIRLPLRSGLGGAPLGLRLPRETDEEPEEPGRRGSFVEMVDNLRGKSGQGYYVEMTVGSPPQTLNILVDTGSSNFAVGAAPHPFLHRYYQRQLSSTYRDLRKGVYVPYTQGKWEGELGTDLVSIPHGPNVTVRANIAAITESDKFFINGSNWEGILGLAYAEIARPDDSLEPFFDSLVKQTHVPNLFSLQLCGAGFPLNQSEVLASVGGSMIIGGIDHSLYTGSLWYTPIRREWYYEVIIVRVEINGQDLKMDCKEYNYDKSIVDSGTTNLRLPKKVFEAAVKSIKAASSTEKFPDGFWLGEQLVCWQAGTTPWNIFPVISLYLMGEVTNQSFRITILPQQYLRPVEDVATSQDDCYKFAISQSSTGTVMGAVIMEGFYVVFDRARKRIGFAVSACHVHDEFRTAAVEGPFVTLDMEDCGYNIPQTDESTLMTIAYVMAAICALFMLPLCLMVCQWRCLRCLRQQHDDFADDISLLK
Sequence of Caspase-3 (Homo sapiens) (P42574 29-175 limits assumed): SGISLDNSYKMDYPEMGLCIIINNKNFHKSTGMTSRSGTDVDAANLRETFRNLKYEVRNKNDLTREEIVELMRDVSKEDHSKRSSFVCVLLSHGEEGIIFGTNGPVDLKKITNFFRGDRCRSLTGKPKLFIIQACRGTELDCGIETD
Sequence of Caspase-3 (Homo sapiens) (P42574 176-277 limits assumed): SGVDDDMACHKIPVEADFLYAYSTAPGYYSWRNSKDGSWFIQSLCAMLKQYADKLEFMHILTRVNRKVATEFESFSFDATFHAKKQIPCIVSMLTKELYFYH
Sequence of Coagulation factor X (Homo sapiens) (P00742 41-179 limits assumed): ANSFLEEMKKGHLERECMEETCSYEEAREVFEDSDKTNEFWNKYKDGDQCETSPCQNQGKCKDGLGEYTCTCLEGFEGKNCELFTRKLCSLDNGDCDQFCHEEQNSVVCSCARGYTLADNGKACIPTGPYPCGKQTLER
Sequence of Coagulation factor X (Homo sapiens) (P00742 235-488 limits assumed): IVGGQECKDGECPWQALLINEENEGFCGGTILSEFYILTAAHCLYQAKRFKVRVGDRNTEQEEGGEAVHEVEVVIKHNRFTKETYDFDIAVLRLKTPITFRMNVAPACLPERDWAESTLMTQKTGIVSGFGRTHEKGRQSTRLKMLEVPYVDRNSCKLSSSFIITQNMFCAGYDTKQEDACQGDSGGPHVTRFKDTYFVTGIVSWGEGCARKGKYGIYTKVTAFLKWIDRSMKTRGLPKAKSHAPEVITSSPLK
Sequence of Disintegrin and metalloproteinase domain-containing protein 17 (Homo sapiens) (P78536 whole entry, the tested form may be a part): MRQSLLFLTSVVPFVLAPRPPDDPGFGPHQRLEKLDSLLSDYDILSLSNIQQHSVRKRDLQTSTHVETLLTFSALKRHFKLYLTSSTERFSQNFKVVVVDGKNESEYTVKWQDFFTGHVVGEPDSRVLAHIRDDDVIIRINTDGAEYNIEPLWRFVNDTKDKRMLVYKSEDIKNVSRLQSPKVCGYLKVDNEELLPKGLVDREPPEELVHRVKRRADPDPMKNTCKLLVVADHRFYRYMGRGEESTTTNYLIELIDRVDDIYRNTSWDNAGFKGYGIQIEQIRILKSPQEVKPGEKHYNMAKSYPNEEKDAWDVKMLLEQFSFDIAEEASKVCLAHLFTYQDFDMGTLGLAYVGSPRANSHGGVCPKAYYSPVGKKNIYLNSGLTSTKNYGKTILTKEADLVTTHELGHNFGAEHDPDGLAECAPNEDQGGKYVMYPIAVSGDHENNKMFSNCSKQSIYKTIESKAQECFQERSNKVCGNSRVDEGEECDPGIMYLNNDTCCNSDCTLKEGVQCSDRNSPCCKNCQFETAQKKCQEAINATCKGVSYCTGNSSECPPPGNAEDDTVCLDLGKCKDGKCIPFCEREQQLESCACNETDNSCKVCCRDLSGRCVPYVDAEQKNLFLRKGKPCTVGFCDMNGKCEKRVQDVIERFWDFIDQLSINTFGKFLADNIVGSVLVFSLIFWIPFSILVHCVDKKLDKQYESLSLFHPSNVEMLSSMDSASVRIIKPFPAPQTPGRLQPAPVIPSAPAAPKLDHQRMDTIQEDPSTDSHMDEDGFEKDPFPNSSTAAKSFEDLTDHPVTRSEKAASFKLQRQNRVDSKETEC
Sequence of Caspase-2 (Homo sapiens) (P42575 170-325 limits assumed): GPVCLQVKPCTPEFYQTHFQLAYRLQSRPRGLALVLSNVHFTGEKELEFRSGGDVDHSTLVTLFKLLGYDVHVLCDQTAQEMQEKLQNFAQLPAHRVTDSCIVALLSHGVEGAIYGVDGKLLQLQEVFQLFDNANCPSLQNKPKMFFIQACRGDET
Sequence of Caspase-2 (Homo sapiens) (P42575 334-452 limits assumed): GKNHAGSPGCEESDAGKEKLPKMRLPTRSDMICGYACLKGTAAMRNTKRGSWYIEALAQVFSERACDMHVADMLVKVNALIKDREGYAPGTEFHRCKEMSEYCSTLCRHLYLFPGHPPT
Sequence of Furin (Homo sapiens) (P09958 whole entry): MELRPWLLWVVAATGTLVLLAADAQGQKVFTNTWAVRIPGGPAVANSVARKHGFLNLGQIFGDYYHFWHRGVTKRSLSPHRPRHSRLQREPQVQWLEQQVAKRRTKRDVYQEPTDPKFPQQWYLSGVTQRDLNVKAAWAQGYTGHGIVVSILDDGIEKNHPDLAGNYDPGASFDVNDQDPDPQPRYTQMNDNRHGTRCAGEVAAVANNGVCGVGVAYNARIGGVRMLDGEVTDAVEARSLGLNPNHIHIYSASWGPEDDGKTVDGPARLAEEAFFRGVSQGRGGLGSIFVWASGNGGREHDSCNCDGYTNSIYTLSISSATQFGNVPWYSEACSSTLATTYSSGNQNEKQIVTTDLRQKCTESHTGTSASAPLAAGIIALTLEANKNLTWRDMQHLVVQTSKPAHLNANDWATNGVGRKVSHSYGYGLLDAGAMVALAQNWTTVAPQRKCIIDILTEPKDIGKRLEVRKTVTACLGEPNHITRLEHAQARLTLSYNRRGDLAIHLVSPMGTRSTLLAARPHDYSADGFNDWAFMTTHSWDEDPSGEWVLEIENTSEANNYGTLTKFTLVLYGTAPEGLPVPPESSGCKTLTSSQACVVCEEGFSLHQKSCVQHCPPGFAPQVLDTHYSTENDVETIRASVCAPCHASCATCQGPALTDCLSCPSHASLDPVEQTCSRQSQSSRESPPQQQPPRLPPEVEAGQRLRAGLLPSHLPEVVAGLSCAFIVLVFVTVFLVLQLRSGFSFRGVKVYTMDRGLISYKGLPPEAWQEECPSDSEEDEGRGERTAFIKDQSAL
Sequence of Angiotensin-converting enzyme (Homo sapiens) (P12821 whole entry): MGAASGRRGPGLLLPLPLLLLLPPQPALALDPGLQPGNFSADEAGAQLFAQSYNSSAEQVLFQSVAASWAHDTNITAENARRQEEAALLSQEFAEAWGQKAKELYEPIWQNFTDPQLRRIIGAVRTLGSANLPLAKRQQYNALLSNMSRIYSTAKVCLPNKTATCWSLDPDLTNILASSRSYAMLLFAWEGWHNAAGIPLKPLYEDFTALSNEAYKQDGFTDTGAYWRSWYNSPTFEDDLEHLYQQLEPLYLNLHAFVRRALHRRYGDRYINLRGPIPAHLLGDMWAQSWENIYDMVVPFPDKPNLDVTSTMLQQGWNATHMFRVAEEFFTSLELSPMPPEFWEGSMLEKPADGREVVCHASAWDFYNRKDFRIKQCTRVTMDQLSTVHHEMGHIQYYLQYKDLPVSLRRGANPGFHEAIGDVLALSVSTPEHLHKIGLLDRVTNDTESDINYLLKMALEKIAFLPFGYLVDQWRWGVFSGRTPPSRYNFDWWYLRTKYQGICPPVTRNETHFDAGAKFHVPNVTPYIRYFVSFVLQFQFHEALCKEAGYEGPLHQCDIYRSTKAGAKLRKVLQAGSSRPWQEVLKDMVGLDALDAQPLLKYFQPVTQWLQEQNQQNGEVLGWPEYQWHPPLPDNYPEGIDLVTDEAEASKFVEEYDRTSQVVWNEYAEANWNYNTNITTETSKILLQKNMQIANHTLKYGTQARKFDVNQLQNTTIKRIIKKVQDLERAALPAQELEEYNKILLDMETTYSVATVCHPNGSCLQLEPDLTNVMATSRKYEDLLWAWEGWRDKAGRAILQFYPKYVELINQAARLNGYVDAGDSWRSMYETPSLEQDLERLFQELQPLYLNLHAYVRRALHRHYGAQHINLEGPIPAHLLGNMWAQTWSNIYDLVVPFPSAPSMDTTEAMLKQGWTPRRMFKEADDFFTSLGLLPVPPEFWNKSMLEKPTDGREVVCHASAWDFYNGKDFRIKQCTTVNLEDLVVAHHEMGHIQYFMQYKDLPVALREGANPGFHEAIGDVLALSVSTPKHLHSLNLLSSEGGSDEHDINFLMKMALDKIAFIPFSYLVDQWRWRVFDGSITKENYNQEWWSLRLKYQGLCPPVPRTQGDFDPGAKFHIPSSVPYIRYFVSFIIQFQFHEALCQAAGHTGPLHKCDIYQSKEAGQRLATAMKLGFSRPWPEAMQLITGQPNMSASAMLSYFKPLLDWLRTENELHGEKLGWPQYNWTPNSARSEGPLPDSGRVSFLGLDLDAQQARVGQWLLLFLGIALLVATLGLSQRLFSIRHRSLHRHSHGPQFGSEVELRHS
Sequence of Cathepsin K (Homo sapiens) (P43235 whole entry): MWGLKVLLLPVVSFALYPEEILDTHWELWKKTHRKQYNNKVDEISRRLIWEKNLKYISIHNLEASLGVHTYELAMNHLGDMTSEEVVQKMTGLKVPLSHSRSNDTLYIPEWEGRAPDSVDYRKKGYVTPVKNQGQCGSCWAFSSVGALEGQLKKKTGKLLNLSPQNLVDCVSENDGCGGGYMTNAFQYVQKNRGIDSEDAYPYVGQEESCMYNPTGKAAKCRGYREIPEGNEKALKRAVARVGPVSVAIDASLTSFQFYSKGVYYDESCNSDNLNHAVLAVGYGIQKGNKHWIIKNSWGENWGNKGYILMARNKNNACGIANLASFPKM
Sequence of Cathepsin S (Homo sapiens) (P25774 115-331 limits assumed): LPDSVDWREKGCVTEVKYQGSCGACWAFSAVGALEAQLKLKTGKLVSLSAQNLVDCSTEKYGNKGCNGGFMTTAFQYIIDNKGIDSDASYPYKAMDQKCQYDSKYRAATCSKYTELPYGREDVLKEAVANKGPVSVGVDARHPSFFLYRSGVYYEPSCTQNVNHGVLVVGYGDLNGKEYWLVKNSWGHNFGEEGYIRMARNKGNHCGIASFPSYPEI

As for `NCCNS(=O)(=O)c1ccc(-c2ccc(CSc3nc4c(c(=O)[nH]3)CCC4)cc2)cc1`, the inhibition stood at 12% in assay [1]; 0% in assay [2]; 9% in assay [3]; 3% in assay [4]; 3% in assay [5]; 3% in assay [6]. The inhibition in assay [7] worked out at 1%; in assay [8], 0%; in [9], 0%; against Caspase-1 (Homo sapiens), 1%; at Caspase-5 (Homo sapiens), 0%; in [10], 7%. Further, the inhibition on Caspase-3 (Homo sapiens) turned out to be 0%; in [11], 7%; against Caspase-6 (Homo sapiens), 0%; in [12] it was 3%; at Caspase-2 (Homo sapiens), 0%; against Caspase-7 (Homo sapiens) it was 1%. The inhibition in [13] is 4%; in assay [14] it was 1%; on Furin (Homo sapiens), 0%; in assay [15] it was -3%.

Regarding `Cc1ccc(CSc2nc(O)c3c(n2)CCC3)cc1`, at Collagenase 3 [16], the Ki turned out to be 800 nM.

Regarding `O=c1[nH]c(SCc2ccc(-c3ccc(S(=O)(=O)NCCO)cc3)cc2)nc2c1CCC2`, the IC50 in assay [17] is more than 10000 nM; in assay [18], more than 10000 nM; in assay [19] it was more than 5000 nM; on Neutrophil collagenase [20] it was more than 5000 nM.

In the case of `CNC(=O)[C@@H](NC(=O)c1ccc(-c2ccc(CSc3nc4c(c(=O)[nH]3)CCC4)cc2)o1)C(C)C`, the inhibition entry (in assay [21]; on Neutrophil collagenase [23]) was “Active” in each case. Further, the IC50 on Collagenase 3 [22] is 9.4 nM.

On to `CNC(=O)[C@@H](NC(=O)c1ccc(-c2ccc(CSc3nc4c(c(=O)[nH]3)CCC4)c(F)c2)o1)C(C)C`, for which the inhibition turned out to be 2% in [1]; 0% in [2]; 7% in assay [3]; 1% in assay [4]; 0% in [5]; 0% in assay [6]. Besides, the inhibition in assay [7] was determined as 0%; in assay [8], 2%; in assay [9], 0%; on Caspase-1 (Homo sapiens), 0%; against Caspase-5 (Homo sapiens), 0%; in assay [10], 4%. Further, the inhibition on Caspase-3 (Homo sapiens) is 0%; in [11], 0%; against Caspase-6 (Homo sapiens), 0%; in [12] it was -6%; at Caspase-2 (Homo sapiens), 0%; at Caspase-7 (Homo sapiens) it was 8%. Besides, the inhibition in [13] is -3%; in assay [14], 0%; at Furin (Homo sapiens), 0%; in assay [15] it was -8%.

Turning to `CC(C)[C@@H](NS(=O)(=O)c1ccc(-c2ccc(CSc3nc4c(c(=O)[nH]3)CCC4)cc2)cc1)C(=O)O`, the half-inhibitory concentration (IC50) at Collagenase 3 [22] came out at 7 nM.

Consider `CNC(=O)[C@H](NC(=O)c1ccc(-c2ccc(CSc3nc4c(c(=O)[nH]3)CCC4)cc2)o1)C(C)C`, for which the IC50 on Collagenase 3 [22] came out at 356 nM.
